Test results published in ChEMBL document CHEMBL1275442, “Pharmacokinetics and tissue distribution of anidulafungin in rats” (Antimicrob Agents Chemother, 2008).

Assays:
Type in all cases: ADME, organism-based
Conditions in all cases: in vivo
Cerebrum = assay: Drug level in Long Evans rat cerebrum assessed as radioactivity per gram of tissue at 5 mg/kg, iv administered as single bolus dose measured 24 hrs postdose by autoradiography; parameters: dose 5 mg/kg, route intravenous
Summary of the method: (§1)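 Male pigmented Long Evans (HsdBlu:LE) rats, 7.5 weeks old, 202 to 217 g, single iv [¹⁴C]anidulafungin; one rat per sampling time. Euthanized by isoflurane and cardiac-puncture exsanguination. Sagittal whole-body sections quantified by phosphorimaging autoradiography, single samples corrected for section thickness across multiple sections per tissue. Concentrations (μg eq/g drug-derived radioactivity) interpolated from least-squares standard curves per scan.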

Zone of skin = assay: AUC (0 to infinity) in F344 rat skin assessed as total compound-derived radioactivity per gram of tissue at 5 mg/kg, iv administered as single bolus dose […]; parameters: time infinity, dose 5 mg/kg, route intravenous
Summary of the method: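 Same F344 study: single 5 mg/kg IV [¹⁴C]anidulafungin given over about 5 min. Total drug-derived radioactivity (parent plus metabolites) counted by liquid scintillation, in […]. Noncompartmental analysis of the composite mean profile.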

Spleen = assay: Half life in F344 rat spleen assessed as total compound-derived radioactivity at 5 mg/kg, iv administered as single bolus dose […]; parameters: dose 5 mg/kg, route intravenous
Summary of the method: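 Male F344 rats, 10 to 11 weeks old and 223.6 to 243.8 g, got one iv dose of [14C]anidulafungin at 5 mg/kg over about 5 min. Blood, CSF, kidney, liver, lung, quadriceps, spleen and skin were sampled predose and at 0.083 to 72 h, 3 rats per time. Total radioactivity (parent plus metabolites) was measured by liquid scintillation counting. Parameters were noncompartmental, from a composite mean profile.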

Liver = assay: Drug level in Long Evans rat liver assessed as low disposition of radioactivity per gram of tissue at 5 mg/kg, iv administered as single bolus dose measured 72 hrs postdose by autoradiography; parameters: dose 5 mg/kg, route intravenous; summary of the method: as §1

## CCCCCOc1ccc(-c2ccc(-c3ccc([14C](=O)N[C@H]4C[C@@H](O)[C@@H](O)NC(=O)[C@@H]5[C@@H](O)[C@@H](C)CN5C(=O)[C@H]([C@@H](C)O)NC(=O)[C@H]([C@H](O)[C@@H](O)c5ccc(O)cc5)NC(=O)[C@@H]5C[C@@H](O)CN5C(=O)[C@H]([C@@H](C)O)NC4=O)cc3)cc2)cc1 [14C-ANIDULAFUNGIN]
Cerebrum
  Drug uptake: 0.26 ugequiv
Zone of skin
  AUC: 326.92 ugequiv.hr/g
Spleen
  t1/2: 40.3 h
Liver
  Drug uptake: 7.22 ugequiv
